According to ChEMBL document CHEMBL5357042, “Discovery of imidazo[1,2-b]pyridazine-containing TAK1 kinase inhibitors with excellent activities against multiple myeloma” (RSC Med Chem, 2024):
Activity calls are given as the source filed them. The calls are words filed in the database; no cut-off is given here.

Tests used:
[1] = biological target: T1, Mitogen-activated protein kinase kinase kinase 7 (Homo sapiens) (UniProt O43318); assay: Inhibition of TAK1 (unknown origin) at 500 nM by ADP-Glo kinase assay
T1 sequence (whole entry): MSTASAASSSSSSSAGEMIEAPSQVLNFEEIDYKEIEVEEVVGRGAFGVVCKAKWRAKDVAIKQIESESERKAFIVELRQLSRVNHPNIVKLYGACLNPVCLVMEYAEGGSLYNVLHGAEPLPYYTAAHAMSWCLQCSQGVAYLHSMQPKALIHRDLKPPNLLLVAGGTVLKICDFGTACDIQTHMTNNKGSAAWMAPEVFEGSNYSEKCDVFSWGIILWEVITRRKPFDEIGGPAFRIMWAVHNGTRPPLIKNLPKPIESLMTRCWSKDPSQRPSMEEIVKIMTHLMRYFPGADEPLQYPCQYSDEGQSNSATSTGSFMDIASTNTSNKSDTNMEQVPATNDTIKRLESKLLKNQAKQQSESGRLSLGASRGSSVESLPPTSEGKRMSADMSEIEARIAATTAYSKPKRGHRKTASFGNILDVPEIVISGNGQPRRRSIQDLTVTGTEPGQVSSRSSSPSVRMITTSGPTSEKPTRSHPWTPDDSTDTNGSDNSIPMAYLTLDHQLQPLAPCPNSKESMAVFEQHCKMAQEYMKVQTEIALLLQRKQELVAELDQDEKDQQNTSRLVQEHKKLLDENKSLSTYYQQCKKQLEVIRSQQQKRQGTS

MPC-11 [2] = assay: Cytotoxicity against mouse MPC-11 cells assessed as reduction in cell viability incubated for 72 hrs by CellTiter-Blue assay; assay type: functional
Procedure, shortened: (§1)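 H929 (RPMI, 10% heat-inactivated FBS) or MPC-11 (DMEM, 10% FBS) cells, under 10 passages, 37 °C, 5% CO₂; 4–5 × 10³ cells/well seeded, 24 h, then compound at various concentrations for 72 h. CellTiter-Blue added for 3 h, fluorescence ex/em 560/590 nm. Normalized to DMSO-treated cells; triplicate, mean and standard deviation.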

[3] = biological target: Mitogen-activated protein kinase kinase kinase 7 (Mus musculus) (UniProt Q62073); assay: Inhibition of TAK1 in mouse MPC-11 cells assessed as reduction in TAK1 phosphorylation at Ser412 residue at 0.1 to 0.5 uM incubated for 48 hrs by Western blot analysis; assay type: cell-based; conditions: dose 0.1-0.5 µM
Procedure, shortened: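 MPC-11 cells (0.5–1 × 10⁶/well) seeded, treated after 24 h for 48 h; DMSO control. BCA protein quantitation, 10% SDS-PAGE, PVDF; pTAK1, TAK1, β-actin antibodies overnight 4 °C, HRP secondaries 2 h 24 °C, chemiluminescence. Bands quantified relative to actin; duplicates, mean and standard deviation.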

[4] = biological target: T1, Mitogen-activated protein kinase kinase kinase 7 (Homo sapiens); assay: Inhibition of TAK1 (unknown origin) at 100 nM by ADP-Glo kinase assay
NCI-H929 = assay: Cytotoxicity against human NCI-H929 cells assessed as reduction in cell viability incubated for 72 hrs by CellTiter-Blue assay; assay type: functional; procedure, shortened: as §1
[5] = biological target: T1, Mitogen-activated protein kinase kinase kinase 7 (Homo sapiens); assay: Inhibition of TAK1 (unknown origin) at 20 nM by ADP-Glo kinase assay
[6] = biological target: Mitogen-activated protein kinase kinase kinase 7 (Homo sapiens, UniProt O43318); assay: Inhibition of human TAK1 using casein as substrate in presence of [gamma-33P]-ATP by radiometric hotspot kinase assay
[7] = biological target: Mast/stem cell growth factor receptor Kit (Homo sapiens) (UniProt P10721); assay: Inhibition of human wild type partial length c-Kit (545 to 952 residues) expressed in mammalian expression system at 50 to 500 nM by KinomeScan analysis; conditions: dose 50-500 nM
[8] = biological target: Proto-oncogene tyrosine-protein kinase receptor Ret (Homo sapiens) (UniProt P07949); assay: Inhibition of human RET at 50 to 500 nM by KinomeScan analysis; conditions: dose 50-500 nM
[9] = biological target: Aurora kinase A (Homo sapiens) (UniProt O14965); assay: Inhibition of human wild type partial length Aurora A (122 to 401 residues) expressed in mammalian expression system at 50 to 500 nM by KinomeScan analysis; conditions: dose 50-500 nM
[10] = biological target: Fibroblast growth factor receptor 3 (Homo sapiens) (UniProt P22607); assay: Inhibition of human wild type partial length FGFR3 (442 to 771 residues) expressed in bacterial expression system at 50 to 500 nM by KinomeScan analysis; conditions: dose 50-500 nM
[11] = biological target: Platelet-derived growth factor receptor beta (Homo sapiens) (UniProt P09619); assay: Inhibition of human wild type partial length PDGFRB (582 to 1009 residues) expressed in bacterial expression system at 50 to 500 nM by KinomeScan analysis; conditions: dose 50-500 nM
[12] = biological target: RAC-beta serine/threonine-protein kinase (Homo sapiens) (UniProt P31751); assay: Inhibition of human wild type partial length AKT2 expressed in bacterial expression system at 50 to 500 nM by KinomeScan analysis; conditions: dose 50-500 nM
[13] = biological target: Fibroblast growth factor receptor 2 (Homo sapiens) (UniProt P21802); assay: Inhibition of human wild type partial length FGFR2 (457 to 769 residues) expressed in bacterial expression system at 50 to 500 nM by KinomeScan analysis; conditions: dose 50-500 nM
[14] = biological target: RAC-alpha serine/threonine-protein kinase (Homo sapiens) (UniProt P31749); assay: Inhibition of human wild type partial length AKT1 expressed in bacterial expression system at 50 to 500 nM by KinomeScan analysis; conditions: dose 50-500 nM
[15] = biological target: Serine/threonine-protein kinase B-raf (Homo sapiens) (UniProt P15056); assay: Inhibition of human wild type partial length BRAF (429 to 741 residues) expressed in mammalian expression system at 50 to 500 nM by KinomeScan analysis; conditions: dose 50-500 nM
[16] = biological target: cAMP-dependent protein kinase catalytic subunit alpha (Homo sapiens) (UniProt P17612); assay: Inhibition of human wild type partial length PKAC-alpha (10 to 351 residues) expressed in bacterial expression system at 50 to 500 nM by KinomeScan analysis; conditions: dose 50-500 nM
[17] = biological target: Tyrosine-protein kinase JAK2 (Homo sapiens) (UniProt O60674); assay: Inhibition of human wild type partial length JAK2 (829 to 1132 residues) expressed in mammalian expression system at 50 to 500 nM by KinomeScan analysis; conditions: dose 50-500 nM
[18] = biological target: Tyrosine-protein kinase ZAP-70 (Homo sapiens) (UniProt P43403); assay: Inhibition of human wild type partial length ZAP70 (20 to 299 residues) expressed in mammalian expression system at 50 to 500 nM by KinomeScan analysis; conditions: dose 50-500 nM
[19] = biological target: Platelet-derived growth factor receptor alpha (Homo sapiens) (UniProt P16234); assay: Inhibition of human wild type partial length PDGFRA (575 to 1002 residues) expressed in mammalian expression system at 50 to 500 nM by KinomeScan analysis; conditions: dose 50-500 nM
[20] = biological target: Vascular endothelial growth factor receptor 2 (Homo sapiens) (UniProt P35968); assay: Inhibition of human wild type partial length VEGFR2 (787 to 1253 residues) expressed in mammalian expression system at 50 to 500 nM by KinomeScan analysis; conditions: dose 50-500 nM
[21] = biological target: Aurora kinase B (Homo sapiens) (UniProt Q96GD4); assay: Inhibition of human wild type partial length Aurora B (25 to 303 residues) expressed in mammalian expression system at 50 to 500 nM by KinomeScan analysis; conditions: dose 50-500 nM
[22] = biological target: Epidermal growth factor receptor (Homo sapiens) (UniProt P00533); assay: Inhibition of human wild type partial length EGFR (669 to 1011 residues) expressed in bacterial expression system at 50 to 500 nM by KinomeScan analysis; conditions: dose 50-500 nM
MPC-11 [23] = assay: Cytotoxicity against mouse MPC-11 cells assessed as reduction in cell viability at 200 nM incubated for 72 hrs by CellTiter-Blue assay; assay type: functional; procedure, shortened: as §1
MPC-11 [24] = assay: Cytotoxicity against mouse MPC-11 cells assessed as reduction in cell viability at 0.2 to 1 uM to incubated for 72 hrs by CellTiter-Blue assay; assay type: functional, cell-based; conditions: dose 0.2-1 µM; procedure, shortened: as §1

Sequence of Mitogen-activated protein kinase kinase kinase 7 (Mus musculus) (Q62073 whole entry): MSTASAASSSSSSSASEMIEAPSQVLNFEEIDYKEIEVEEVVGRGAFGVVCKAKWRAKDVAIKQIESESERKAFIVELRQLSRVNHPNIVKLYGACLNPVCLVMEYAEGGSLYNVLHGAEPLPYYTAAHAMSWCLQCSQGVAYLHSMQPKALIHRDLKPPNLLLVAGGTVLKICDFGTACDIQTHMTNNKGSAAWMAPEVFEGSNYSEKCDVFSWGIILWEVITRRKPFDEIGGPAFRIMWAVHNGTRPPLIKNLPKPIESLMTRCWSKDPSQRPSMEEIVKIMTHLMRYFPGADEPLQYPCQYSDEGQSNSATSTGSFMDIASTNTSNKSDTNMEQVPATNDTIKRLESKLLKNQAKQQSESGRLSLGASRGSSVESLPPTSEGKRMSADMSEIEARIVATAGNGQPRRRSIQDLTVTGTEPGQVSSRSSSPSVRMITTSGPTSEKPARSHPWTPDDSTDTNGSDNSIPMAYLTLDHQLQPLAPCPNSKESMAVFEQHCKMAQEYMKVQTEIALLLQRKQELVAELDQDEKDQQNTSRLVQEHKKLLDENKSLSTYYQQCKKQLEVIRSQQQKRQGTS
Sequence of Tyrosine-protein kinase JAK2 (Homo sapiens) (O60674 whole entry, the tested form may be a part): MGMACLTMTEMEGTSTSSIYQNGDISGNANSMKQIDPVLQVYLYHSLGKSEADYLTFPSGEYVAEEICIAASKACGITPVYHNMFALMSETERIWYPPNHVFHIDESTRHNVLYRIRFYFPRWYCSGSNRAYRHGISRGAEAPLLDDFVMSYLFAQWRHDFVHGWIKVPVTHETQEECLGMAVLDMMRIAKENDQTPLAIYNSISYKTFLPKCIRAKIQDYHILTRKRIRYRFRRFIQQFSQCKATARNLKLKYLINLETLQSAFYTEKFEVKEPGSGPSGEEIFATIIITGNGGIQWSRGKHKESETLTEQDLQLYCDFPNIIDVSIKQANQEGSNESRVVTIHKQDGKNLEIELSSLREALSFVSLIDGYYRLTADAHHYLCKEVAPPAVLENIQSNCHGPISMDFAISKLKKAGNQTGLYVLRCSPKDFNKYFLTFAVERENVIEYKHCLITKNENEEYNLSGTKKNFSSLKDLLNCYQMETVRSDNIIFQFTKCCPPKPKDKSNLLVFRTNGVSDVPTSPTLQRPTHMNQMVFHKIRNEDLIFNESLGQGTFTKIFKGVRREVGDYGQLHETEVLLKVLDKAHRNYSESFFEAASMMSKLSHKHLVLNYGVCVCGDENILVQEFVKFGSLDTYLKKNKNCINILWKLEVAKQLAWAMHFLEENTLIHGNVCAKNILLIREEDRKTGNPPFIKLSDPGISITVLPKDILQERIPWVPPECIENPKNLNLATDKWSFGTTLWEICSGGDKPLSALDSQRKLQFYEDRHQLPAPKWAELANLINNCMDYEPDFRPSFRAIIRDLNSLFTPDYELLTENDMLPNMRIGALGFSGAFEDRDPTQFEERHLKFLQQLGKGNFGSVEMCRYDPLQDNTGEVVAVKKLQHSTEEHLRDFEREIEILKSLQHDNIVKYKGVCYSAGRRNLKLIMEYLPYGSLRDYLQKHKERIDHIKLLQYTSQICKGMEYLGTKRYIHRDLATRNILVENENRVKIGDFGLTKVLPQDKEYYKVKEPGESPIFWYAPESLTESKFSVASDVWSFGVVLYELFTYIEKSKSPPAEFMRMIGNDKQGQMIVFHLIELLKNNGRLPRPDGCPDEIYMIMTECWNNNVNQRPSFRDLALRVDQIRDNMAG
Sequence of Platelet-derived growth factor receptor beta (Homo sapiens) (P09619 whole entry, the tested form may be a part): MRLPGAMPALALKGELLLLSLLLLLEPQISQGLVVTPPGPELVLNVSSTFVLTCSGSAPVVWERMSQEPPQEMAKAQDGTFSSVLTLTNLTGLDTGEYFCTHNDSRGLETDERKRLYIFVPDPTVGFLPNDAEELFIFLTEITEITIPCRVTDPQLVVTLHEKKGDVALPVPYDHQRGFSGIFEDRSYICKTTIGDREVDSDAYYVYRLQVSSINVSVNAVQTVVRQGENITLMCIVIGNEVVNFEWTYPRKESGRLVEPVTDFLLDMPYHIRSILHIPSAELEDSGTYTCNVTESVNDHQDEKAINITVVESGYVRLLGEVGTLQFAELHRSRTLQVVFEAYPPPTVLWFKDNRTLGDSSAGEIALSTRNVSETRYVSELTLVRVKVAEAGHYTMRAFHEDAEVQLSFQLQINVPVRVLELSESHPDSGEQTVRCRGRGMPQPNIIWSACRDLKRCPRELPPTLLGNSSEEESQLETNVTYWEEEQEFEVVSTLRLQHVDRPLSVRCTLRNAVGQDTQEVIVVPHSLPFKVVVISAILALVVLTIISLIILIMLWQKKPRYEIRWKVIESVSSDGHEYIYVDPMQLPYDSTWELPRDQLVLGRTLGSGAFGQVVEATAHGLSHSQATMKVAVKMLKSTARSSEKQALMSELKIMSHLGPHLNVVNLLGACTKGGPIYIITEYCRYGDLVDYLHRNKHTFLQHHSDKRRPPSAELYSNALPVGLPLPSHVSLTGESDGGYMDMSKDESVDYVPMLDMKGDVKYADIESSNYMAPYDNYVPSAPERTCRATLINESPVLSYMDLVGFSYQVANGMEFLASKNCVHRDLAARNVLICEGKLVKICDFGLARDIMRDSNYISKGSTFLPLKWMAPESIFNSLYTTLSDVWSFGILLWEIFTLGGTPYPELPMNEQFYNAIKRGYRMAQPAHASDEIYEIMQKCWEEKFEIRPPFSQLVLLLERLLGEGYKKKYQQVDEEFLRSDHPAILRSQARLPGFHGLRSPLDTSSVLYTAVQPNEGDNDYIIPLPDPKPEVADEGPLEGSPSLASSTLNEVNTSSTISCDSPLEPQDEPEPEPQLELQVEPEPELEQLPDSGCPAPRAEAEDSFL
Sequence of Proto-oncogene tyrosine-protein kinase receptor Ret (Homo sapiens) (P07949 whole entry, the tested form may be a part): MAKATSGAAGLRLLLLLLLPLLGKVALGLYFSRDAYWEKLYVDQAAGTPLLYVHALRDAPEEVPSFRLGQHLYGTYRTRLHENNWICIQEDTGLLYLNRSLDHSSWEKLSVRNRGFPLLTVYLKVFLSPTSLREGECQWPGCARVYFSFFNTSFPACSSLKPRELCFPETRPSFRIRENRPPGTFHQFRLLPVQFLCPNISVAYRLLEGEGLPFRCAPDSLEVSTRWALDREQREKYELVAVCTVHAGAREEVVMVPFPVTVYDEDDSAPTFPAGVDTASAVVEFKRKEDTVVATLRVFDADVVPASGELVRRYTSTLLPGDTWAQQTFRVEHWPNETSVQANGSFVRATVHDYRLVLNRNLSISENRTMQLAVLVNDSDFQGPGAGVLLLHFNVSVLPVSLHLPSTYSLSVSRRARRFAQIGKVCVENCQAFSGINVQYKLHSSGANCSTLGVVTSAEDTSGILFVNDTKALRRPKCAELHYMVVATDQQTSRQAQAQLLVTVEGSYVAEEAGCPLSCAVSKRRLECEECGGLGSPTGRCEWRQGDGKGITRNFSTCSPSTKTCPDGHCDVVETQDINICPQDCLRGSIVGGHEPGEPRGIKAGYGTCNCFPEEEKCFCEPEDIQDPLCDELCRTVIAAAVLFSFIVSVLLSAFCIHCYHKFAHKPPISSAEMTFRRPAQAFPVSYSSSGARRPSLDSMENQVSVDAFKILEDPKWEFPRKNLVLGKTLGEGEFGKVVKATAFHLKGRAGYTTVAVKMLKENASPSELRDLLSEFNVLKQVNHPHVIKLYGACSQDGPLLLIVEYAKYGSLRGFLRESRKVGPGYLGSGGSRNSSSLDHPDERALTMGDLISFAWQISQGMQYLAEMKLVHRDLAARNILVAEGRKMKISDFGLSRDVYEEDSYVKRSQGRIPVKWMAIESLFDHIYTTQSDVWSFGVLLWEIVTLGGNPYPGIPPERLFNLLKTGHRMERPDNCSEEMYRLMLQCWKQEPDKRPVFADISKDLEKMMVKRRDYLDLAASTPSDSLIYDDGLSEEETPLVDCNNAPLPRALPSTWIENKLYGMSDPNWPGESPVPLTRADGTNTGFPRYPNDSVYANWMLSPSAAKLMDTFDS
Sequence of Aurora kinase B (Homo sapiens) (Q96GD4 whole entry, the tested form may be a part): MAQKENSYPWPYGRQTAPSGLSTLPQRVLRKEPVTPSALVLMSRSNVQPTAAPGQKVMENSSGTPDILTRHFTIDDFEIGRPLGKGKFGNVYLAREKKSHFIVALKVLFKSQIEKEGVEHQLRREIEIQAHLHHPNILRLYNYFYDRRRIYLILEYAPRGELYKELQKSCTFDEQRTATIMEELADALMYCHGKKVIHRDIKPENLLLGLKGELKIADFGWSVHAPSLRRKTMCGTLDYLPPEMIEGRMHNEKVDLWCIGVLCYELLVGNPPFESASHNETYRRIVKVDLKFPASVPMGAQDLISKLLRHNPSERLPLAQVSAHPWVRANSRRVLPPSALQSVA
Sequence of Tyrosine-protein kinase ZAP-70 (Homo sapiens) (P43403 whole entry, the tested form may be a part): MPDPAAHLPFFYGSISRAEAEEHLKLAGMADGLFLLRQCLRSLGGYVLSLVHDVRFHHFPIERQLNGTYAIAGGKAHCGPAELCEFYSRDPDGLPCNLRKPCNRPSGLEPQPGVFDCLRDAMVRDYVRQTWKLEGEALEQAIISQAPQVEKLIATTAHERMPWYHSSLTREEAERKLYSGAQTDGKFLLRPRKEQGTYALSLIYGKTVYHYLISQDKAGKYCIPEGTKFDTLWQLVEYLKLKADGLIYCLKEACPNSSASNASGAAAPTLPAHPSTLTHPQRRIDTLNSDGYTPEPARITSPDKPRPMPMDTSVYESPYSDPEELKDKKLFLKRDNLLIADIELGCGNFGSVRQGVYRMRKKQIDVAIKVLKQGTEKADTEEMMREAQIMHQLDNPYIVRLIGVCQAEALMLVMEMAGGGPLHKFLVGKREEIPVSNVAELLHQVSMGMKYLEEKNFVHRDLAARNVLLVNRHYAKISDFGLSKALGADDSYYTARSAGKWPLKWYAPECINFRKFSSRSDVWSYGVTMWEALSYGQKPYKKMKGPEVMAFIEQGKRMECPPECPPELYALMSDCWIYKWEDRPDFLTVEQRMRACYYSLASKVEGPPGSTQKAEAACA

SMILES | inhibition [1] [%] | inhibition [3] | inhibition [4] [%] | inhibition [5] [%] | IC50 [6] [nM] | GI50 (MPC-11 [2]) [nM] | GI50 (NCI-H929) [nM] | Activity (MPC-11 [24]) | also measured
Cc1n[nH]c2ccc(-c3cnc4ccc(N5C[C@@H](C)O[C@@H](C)C5)nn34)cc12 | 100 | Active | 95 | > 50 | – | 72 | 87 | – | –
CCCn1/c(=N/C(=O)c2cccc(C(N)=O)c2)[nH]c2ccccc21 | – | – | – | – | 187 | 8500 | 51000 | – | –
C[C@@H]1CN(c2ccc3ncc(-c4ccc5[nH]nc(C6CC6)c5c4)n3n2)C[C@H](C)O1 | 100 | Active | > 50 | > 50 | 55 | 41 | 43 | – | inhibition [7]: Active; inhibition [8]: Active; inhibition [9]: Active; inhibition [10]: Active; inhibition [11]: Active; inhibition [12]: Active; inhibition [13]: Active; inhibition [14]: Active; inhibition [15]: Active; inhibition [16]: Active; inhibition [17]: Active; inhibition [18]: Active; inhibition [19]: Active; inhibition [20]: Active; inhibition [21]: Active; inhibition [22]: Active
Cc1n[nH]c2ccc(-c3cnc4ccc(N5CC6CCC(C5)O6)nn34)cc12 | > 50 | – | > 50 | > 50 | – | 131 | 33 | Active | –

More lines, main results first:

inhibition [1] [%] | inhibition [3] | inhibition [4] [%] | inhibition [5] [%] | IC50 [6] [nM] | SMILES | GI50 (MPC-11 [2]) [nM] | GI50 (NCI-H929) [nM] | Activity (MPC-11 [24]) | also measured
> 50 | – | > 50 | > 50 | – | Cc1n[nH]c2ccc(-c3cnc4ccc(N5CCO[C@H](C)C5)nn34)cc12 | – | – | Active | inhibition at 0.2 µM (MPC-11 [23]): ~50%
100 | – | > 50 | > 50 | – | Cc1n[nH]c2ccc(-c3cnc4ccc(N5CCO[C@@H](C)C5)nn34)cc12 | – | – | inactive | inhibition (MPC-11 [23]): inactive
